FID counter: displaces DNA intercalator in HCV helicase counter-screen. DNA fluorescent intercalator displacement, fluorescence. actives 0.17% (n = 290,000). AID 1845. inhibition, % at 7.9 µM; in the data active = inhibition above about 37%;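 also: 0% = vehicle and 100% = reference compound; higher means more ethidium bromide displaced from hairpin DNA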
ANO1 activ: activates or potentiates the mouse TMEM16A chloride channel; HEK293 TMEM16A/YFP-H148Q/I152L, iodide quench fluorescence; active compounds read low; actives 0.3% (n = 340,000); B-score at 10 µM; Q8BHY3;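 active = fluorescence-ratio B-score plate-corrected deviation score at least 3 library SD below zero, with starting fluorescence score within 5 deviations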;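 also: channel opened by trigger with iodide after compound preincubation; score built on the fluorescence ratio of max minus min over baseline; more negative score means more quench and so TMEM16A activation or potentiation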
Apaf1 inhib: blocks human Apaf-1 apoptosome activity; reconstituted apoptosome caspase-3 activity, DEVD-Rh110 fluorescence; inhibition, % at 20 µM; actives 0.71% (n = 330,000); AID 489030; active = inhibition of at least 40% at 20 µM;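 also: plate controls were DMSO wells for no effect and DEVD-CHO caspase inhibitor wells for full effect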
Target sequence (O14727 whole entry, looked up): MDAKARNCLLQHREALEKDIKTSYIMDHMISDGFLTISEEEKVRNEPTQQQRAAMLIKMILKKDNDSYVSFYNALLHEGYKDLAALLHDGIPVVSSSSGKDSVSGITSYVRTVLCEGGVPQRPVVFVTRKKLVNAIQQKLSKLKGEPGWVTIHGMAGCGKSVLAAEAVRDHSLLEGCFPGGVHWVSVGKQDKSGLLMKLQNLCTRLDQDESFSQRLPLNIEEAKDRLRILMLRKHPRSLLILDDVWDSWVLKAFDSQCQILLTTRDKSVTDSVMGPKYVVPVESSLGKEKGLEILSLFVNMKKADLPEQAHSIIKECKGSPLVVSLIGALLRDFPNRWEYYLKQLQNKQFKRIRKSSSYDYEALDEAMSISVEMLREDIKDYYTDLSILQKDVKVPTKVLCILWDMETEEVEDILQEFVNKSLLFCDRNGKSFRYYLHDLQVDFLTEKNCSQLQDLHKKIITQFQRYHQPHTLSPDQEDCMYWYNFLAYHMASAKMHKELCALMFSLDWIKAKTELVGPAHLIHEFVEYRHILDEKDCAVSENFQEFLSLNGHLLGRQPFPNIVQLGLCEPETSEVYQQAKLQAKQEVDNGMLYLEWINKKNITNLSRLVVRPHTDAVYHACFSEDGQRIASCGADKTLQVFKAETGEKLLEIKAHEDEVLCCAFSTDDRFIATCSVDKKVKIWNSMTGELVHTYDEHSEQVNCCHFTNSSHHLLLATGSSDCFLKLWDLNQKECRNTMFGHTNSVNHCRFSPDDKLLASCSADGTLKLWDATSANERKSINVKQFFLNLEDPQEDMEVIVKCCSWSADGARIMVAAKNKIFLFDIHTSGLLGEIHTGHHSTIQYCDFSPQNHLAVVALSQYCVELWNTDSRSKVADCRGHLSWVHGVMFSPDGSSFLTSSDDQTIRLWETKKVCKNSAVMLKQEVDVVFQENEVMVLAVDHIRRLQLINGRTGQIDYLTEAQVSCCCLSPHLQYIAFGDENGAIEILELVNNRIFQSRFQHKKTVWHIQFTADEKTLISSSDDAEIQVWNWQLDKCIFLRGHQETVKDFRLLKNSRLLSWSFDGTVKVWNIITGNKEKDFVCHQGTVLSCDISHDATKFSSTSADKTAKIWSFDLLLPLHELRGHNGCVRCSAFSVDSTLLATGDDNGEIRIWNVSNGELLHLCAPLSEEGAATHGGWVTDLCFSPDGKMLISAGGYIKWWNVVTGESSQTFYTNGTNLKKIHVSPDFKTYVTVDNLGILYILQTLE
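Material: reconstituted apoptosome with Apaf-1, cytochrome c, caspase-9, procaspase-3, dATP. Technique: Rh110 fluorescence intensity. Buffer or medium: pH 7.5 Hepes buffer with CHAPS, BSA, DTT. Times: 30 min plus 50 min, RT.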
UBC13 polyUb: blocks human UBC13 polyubiquitin chain formation; actives 0.47% (n = 330,000); AID 485273; TR-FRET; inhibition, % at 20 µM; P61088; in the data active = inhibition above about 45%, passing the limit was not always enough
ANO1 block: inhibitors of mouse TMEM16A calcium-activated chloride channel; Q8BHY3; HEK293 TMEM16A/YFP iodide influx fluorescence, ionomycin; normalized B-score (activity score, 25-100; higher = stronger inhibition) at 10 µM; actives 1.2% (n = 310,000); AID 588511;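 active = ratio plate-corrected score three or more library SD toward inhibition, starting fluorescence score within five deviations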;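 also: score derived from kinetic fluorescence span divided by baseline fluorescence per well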
An asterisk follows results filed as active. Rows were chosen to be rich in hits. Some 2.4% of all compounds tested hit in one or more screens of this group.

O=C(O)Cc1ccc(NC(=O)CCN2C(=O)c3ccc([N+](=O)[O-])cc3C2=O)cc1 was read as FID counter -4, ANO1 activ -6.3*, Apaf1 inhib 3 and UBC13 polyUb 0.
`COc1ccc(NC(=O)c2cccc(N3C(=O)C4C5C=CC(C5)C4C3=O)c2)cc1` (configuration not stated) gave FID counter -12, ANO1 activ inactive, Apaf1 inhib -14, UBC13 polyUb 4 and ANO1 block inactive.
For O=C(NC(NC(=S)Nc1ccc(Cl)cc1Cl)C(Cl)(Cl)Cl)c1cccc([N+](=O)[O-])c1 (configuration not stated) the results were FID counter 12, ANO1 activ inactive, Apaf1 inhib 17, UBC13 polyUb -19 and ANO1 block 100*.
CCCCN1CNC(=S)N(c2ccccc2OCC)C1 was read as FID counter -12, ANO1 activ inactive, Apaf1 inhib -2, UBC13 polyUb -4 and ANO1 block inactive.
Screening COc1ccc(CCNC(=O)COC(=O)/C=C/c2ccc(OC)cc2OC)cc1 returned ANO1 activ inactive, Apaf1 inhib 16 and UBC13 polyUb -8.
For CCc1ccc([C@@H]2CC=C(C(=O)O)[C@H](c3cccc(Cl)c3)N2S(=O)(=O)c2ccc(C)cc2)cc1 the results were ANO1 activ inactive, Apaf1 inhib 29, UBC13 polyUb -24 and ANO1 block 100*.
Screening Cc1ccc2nc3c(c(N)c2c1)CCN3C returned FID counter 42*, ANO1 activ inactive, Apaf1 inhib 12, UBC13 polyUb 0 and ANO1 block inactive.
CCN(CC)S(=O)(=O)c1cc(NC(=O)c2ccc(-n3cncn3)c([N+](=O)[O-])c2)ccc1C was read as FID counter -9, ANO1 activ inactive, Apaf1 inhib 18, UBC13 polyUb -3 and ANO1 block 100*.
For Cc1cc(=O)c(C(=O)Nc2cccc(N3CCCC3=O)c2)nn1-c1ccccc1F the results were ANO1 activ -46*, Apaf1 inhib -4 and UBC13 polyUb 8.
For CCN(CC(=O)Nc1c(F)cccc1F)C(=O)/C=C/c1ccc(Br)s1 the results were ANO1 activ inactive, Apaf1 inhib -2, UBC13 polyUb 2 and ANO1 block inactive.
COc1cccc2[nH]c3c(N4CCc5ccccc5C4)ncnc3c12 was read as FID counter 1, Apaf1 inhib -6, UBC13 polyUb 15 and ANO1 block inactive.
For CCCc1nnc(SCC(=O)N2CCCCC2C)n1CC1CCCO1 (configuration not stated) the results were FID counter -6, ANO1 activ inactive and ANO1 block 25*.
Screening COc1ccccc1NC(=O)c1ccc(NC(=O)CSc2nc(N)cc(=O)[nH]2)cc1 returned ANO1 activ inactive, Apaf1 inhib -9 and UBC13 polyUb 17.
`CCCn1c(=O)c(C(=O)NNC(=O)c2ccccc2[N+](=O)[O-])c(O)c2ccccc21` gave FID counter -27, ANO1 activ inactive, Apaf1 inhib 13, UBC13 polyUb -25 and ANO1 block inactive.
Screening COc1ccc(S(=O)(=O)NCCSC(C)(C)C)c(Cl)c1Cl returned FID counter -13, ANO1 activ inactive, Apaf1 inhib -4, UBC13 polyUb 0 and ANO1 block 25*.
CC1CC(C)CN(CCCNC(=O)CN2C(=O)CSc3ccc(S(=O)(=O)N4CCCCC4)cc32)C1 (configuration not stated) was read as FID counter 23, ANO1 activ inactive, Apaf1 inhib 3, UBC13 polyUb 1 and ANO1 block inactive.
Screening O=C1C2CC=CCC2C(=O)N1c1ccc(NCCc2ccc(O)cc2)c([N+](=O)[O-])c1 (configuration not stated) returned FID counter 7, ANO1 activ inactive, Apaf1 inhib 23, UBC13 polyUb -49 and ANO1 block 25*.
COc1ccc(C(=O)NN2CCOCC2)cc1 was read as FID counter -4, ANO1 activ inactive, Apaf1 inhib -10, UBC13 polyUb 3 and ANO1 block inactive.
Screening CCC[n+]1c2ccccc2cc2ccccc21 returned FID counter 38*, ANO1 activ inactive, Apaf1 inhib 25, UBC13 polyUb 4 and ANO1 block inactive.
`COCCNC(=O)C1CC2Cn3c(nc4cc5ccccc5cc43)C2N1C` (configuration not stated) gave ANO1 activ inactive, Apaf1 inhib -2, UBC13 polyUb 1 and ANO1 block inactive.
Screening COc1ccc(NC(=O)c2cc(S(=O)(=O)N(Cc3ccccc3)c3ccccc3)ccc2Cl)cn1 returned FID counter -21, ANO1 activ inactive, Apaf1 inhib 16, UBC13 polyUb -4 and ANO1 block inactive.
Screening COCCNC(=O)/C(C#N)=C/c1c(N2CCN(c3ccc(OC)cc3)CC2)nc2c(C)cccn2c1=O returned FID counter -33, ANO1 activ inactive, Apaf1 inhib 18, UBC13 polyUb 2 and ANO1 block inactive.
O=C(c1ccccc1)[C@H]1[C@H](c2ccccc2)[C@@]2(N=C(c3ccccc3)OC2=O)C2c3ccccc3C=NN21 (some centres not stated) was read as FID counter -27, Apaf1 inhib 8, UBC13 polyUb -1 and ANO1 block inactive.
`Cc1cc(C)c(C(=O)NCCCN2CCOCC2)c(C)c1` gave FID counter -3, ANO1 activ inactive, Apaf1 inhib 1, UBC13 polyUb -5 and ANO1 block inactive.
`Cc1ccc(C(=O)C(c2ccccc2)N2Cc3ccccc3C2=N)cc1` (configuration not stated) gave FID counter -14, ANO1 activ inactive, Apaf1 inhib 22, UBC13 polyUb 10 and ANO1 block 100*.
`COc1ccc(-n2c(N)c(C(=O)NCc3ccco3)c3nc4ccccc4nc32)cc1` gave FID counter -14, ANO1 activ inactive, Apaf1 inhib 16, UBC13 polyUb -26 and ANO1 block inactive.
C=C1C(=O)C23CCC4C(C)(C(=O)OC)CCCC4(C)C2CCC1(O)C3 (configuration not stated) was read as ANO1 activ -8.6*.
Screening Cc1cccc(NC(=O)[C@H](Cc2c[nH]c3ccccc23)NC(=O)[C@@H]2Cc3ccccc3CN2)c1 returned FID counter 8, ANO1 activ inactive, Apaf1 inhib 26, UBC13 polyUb 4 and ANO1 block inactive.
COCCN(C(=O)CSc1ccc2c(c1)OCCO2)c1c(N)n(CC(C)C)c(=O)[nH]c1=O was read as ANO1 activ inactive, Apaf1 inhib -2 and UBC13 polyUb -14.
Screening CC(NC(=O)Cn1ncc(Cl)c(Cl)c1=O)C12CC3CC(CC(C3)C1)C2 (configuration not stated) returned FID counter -10, ANO1 activ inactive and ANO1 block 100*.
Screening CCCCn1c(SCC(=O)c2c(N)n(C3CC3)c(=O)[nH]c2=O)nc2cc(S(N)(=O)=O)ccc21 returned ANO1 activ inactive, Apaf1 inhib 12 and UBC13 polyUb -2.

Compound activity (PubChem BioAssay)
